System: U2OS
Test: Multiplex assay against U2OS
Format: toxicity, cell-based
Details: human
Procedure, shortened: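 Cells were classed with CellPathfinder machine-learning gating, first as Hoechst high-intensity objects or normal cells, then (normal cells) as healthy, pyknosed or fragmented nuclei, and finally (pyknosed cells) as mitotic or apoptotic. Staining of live cells at seeding used Hoechst33342, BioTracker Green Microtubule Cytoskeleton Dye, MitoTracker Red and Annexin V Alexa Fluor 680, with imaging on a CQ1 microscope at 37°C and 5% CO2 after compound addition. Tubulin, mitochondrial-mass and membrane-permeability phenotypes are per cents of healthy-nucleus cells.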

[1] = 12 h, 1 µM, compound concentration 1 uM, replicate 1
[2] = 12 h, 1 µM, compound concentration 1 uM, replicate 2
[3] = 12 h, 10 µM, compound concentration 10 uM, replicate 1
[4] = 12 h, 10 µM, compound concentration 10 uM, replicate 2
[5] = 24 h, 1 µM, compound concentration 1 uM, replicate 1
[6] = 24 h, 1 µM, compound concentration 1 uM, replicate 2
[7] = 24 h, 10 µM, compound concentration 10 uM, replicate 1
[8] = 24 h, 10 µM, compound concentration 10 uM, replicate 2
[9] = 48 h, 1 µM, compound concentration 1 uM, replicate 1
[10] = 48 h, 1 µM, compound concentration 1 uM, replicate 2
[11] = 48 h, 10 µM, compound concentration 10 uM, replicate 1
[12] = 48 h, 10 µM, compound concentration 10 uM, replicate 2

**Q.** `CC(C)(C)c1ccc(S(=O)(=O)Nc2ccc(Cl)cc2C(=O)c2cc[n+]([O-])cc2)cc1` [VERCIRNON] was tested. Which “Population Apoptotic (%)” value [1] did it give?
**A.** 77%

**Q.** What about the “Population Fragmented Nuclei (%)” value [1] of the same molecule?
**A.** 28%

**Q.** And the “Population Healthy Nuclei (%)” value [1]?
**A.** 61%

**Q.** And the “Population Hoechst High Intensity Objects (%)” value [1]?
**A.** 1%

**Q.** What about the “Population Membrane Permeable-Phenotype (%)” value [1] of the same molecule?
**A.** 8%

**Q.** What about the “Population Mitochondria Different-Phenotype (%)” value [1] of the same molecule?
**A.** 5%

**Q.** And the “Population Mitotic Cells (%)” value [1]?
**A.** 22%

**Q.** And the “Population Normal (%)” value [1]?
**A.** 98%

**Q.** And the “Population Pyknosed Nuclei (%)” value [1]?
**A.** 10%

**Q.** And the “Population Tubulin-Different-Phenotype (%)” value [1]?
**A.** 4%

**Q.** And the “Total Cell Count” value [1]?
**A.** 307

**Q.** What about the “Population Apoptotic (%)” value [2] of the same molecule?
**A.** 100%

**Q.** And the “Population Fragmented Nuclei (%)” value [2]?
**A.** 15%

**Q.** What about the “Population Healthy Nuclei (%)” value [2] of the same molecule?
**A.** 79%

**Q.** And the “Population Hoechst High Intensity Objects (%)” value [2]?
**A.** 0%

**Q.** What about the “Population Mitochondria Different-Phenotype (%)” value [2] of the same molecule?
**A.** 4%

**Q.** What about the “Population Mitotic Cells (%)” value [2] of the same molecule?
**A.** 0%

**Q.** And the “Population Normal (%)” value [2]?
**A.** 99%

**Q.** And the “Population Pyknosed Nuclei (%)” value [2]?
**A.** 5%

**Q.** And the “Population Tubulin-Different-Phenotype (%)” value [2]?
**A.** 3%

**Q.** What about the “Total Cell Count” value [2] of the same molecule?
**A.** 156

**Q.** And the “Population Apoptotic (%)” value [3]?
**A.** 77%

**Q.** What about the “Population Fragmented Nuclei (%)” value [3] of the same molecule?
**A.** 24%

**Q.** And the “Population Healthy Nuclei (%)” value [3]?
**A.** 68%

**Q.** And the “Population Hoechst High Intensity Objects (%)” value [3]?
**A.** 1%

**Q.** And the “Population Membrane Permeable-Phenotype (%)” value [3]?
**A.** 3%

**Q.** And the “Population Mitochondria Different-Phenotype (%)” value [3]?
**A.** 2%

**Q.** And the “Population Mitotic Cells (%)” value [3]?
**A.** 22%

**Q.** And the “Population Normal (%)” value [3]?
**A.** 98%

**Q.** What about the “Population Pyknosed Nuclei (%)” value [3] of the same molecule?
**A.** 6%

**Q.** And the “Population Tubulin-Different-Phenotype (%)” value [3]?
**A.** 1%

**Q.** What about the “Total Cell Count” value [3] of the same molecule?
**A.** 266

**Q.** What about the “Population Apoptotic (%)” value [4] of the same molecule?
**A.** 50%

**Q.** What about the “Population Fragmented Nuclei (%)” value [4] of the same molecule?
**A.** 21%

**Q.** And the “Population Healthy Nuclei (%)” value [4]?
**A.** 77%

**Q.** And the “Population Hoechst High Intensity Objects (%)” value [4]?
**A.** 0%

**Q.** What about the “Population Membrane Permeable-Phenotype (%)” value [4] of the same molecule?
**A.** 15%

**Q.** And the “Population Mitotic Cells (%)” value [4]?
**A.** 50%

**Q.** And the “Population Normal (%)” value [4]?
**A.** 99%

**Q.** What about the “Population Pyknosed Nuclei (%)” value [4] of the same molecule?
**A.** 1%

**Q.** And the “Population Tubulin-Different-Phenotype (%)” value [4]?
**A.** 15%

**Q.** And the “Total Cell Count” value [4]?
**A.** 123

**Q.** What about the “Population Apoptotic (%)” value [5] of the same molecule?
**A.** 89%

**Q.** And the “Population Fragmented Nuclei (%)” value [5]?
**A.** 25%

**Q.** And the “Population Healthy Nuclei (%)” value [5]?
**A.** 67%

**Q.** And the “Population Hoechst High Intensity Objects (%)” value [5]?
**A.** 1%

**Q.** And the “Population Membrane Permeable-Phenotype (%)” value [5]?
**A.** 8%

**Q.** What about the “Population Mitochondria Different-Phenotype (%)” value [5] of the same molecule?
**A.** 5%

**Q.** What about the “Population Mitotic Cells (%)” value [5] of the same molecule?
**A.** 10%

**Q.** And the “Population Normal (%)” value [5]?
**A.** 98%

**Q.** And the “Population Pyknosed Nuclei (%)” value [5]?
**A.** 7%

**Q.** What about the “Population Tubulin-Different-Phenotype (%)” value [5] of the same molecule?
**A.** 4%

**Q.** And the “Total Cell Count” value [5]?
**A.** 357

**Q.** What about the “Population Apoptotic (%)” value [6] of the same molecule?
**A.** 92%

**Q.** What about the “Population Fragmented Nuclei (%)” value [6] of the same molecule?
**A.** 18%

**Q.** And the “Population Healthy Nuclei (%)” value [6]?
**A.** 74%

**Q.** What about the “Population Hoechst High Intensity Objects (%)” value [6] of the same molecule?
**A.** 0%

**Q.** What about the “Population Membrane Permeable-Phenotype (%)” value [6] of the same molecule?
**A.** 2%

**Q.** What about the “Population Mitochondria Different-Phenotype (%)” value [6] of the same molecule?
**A.** 4%

**Q.** And the “Population Mitotic Cells (%)” value [6]?
**A.** 7%

**Q.** What about the “Population Normal (%)” value [6] of the same molecule?
**A.** 99%

**Q.** What about the “Population Tubulin-Different-Phenotype (%)” value [6] of the same molecule?
**A.** 2%

**Q.** And the “Total Cell Count” value [6]?
**A.** 183

**Q.** What about the “Population Apoptotic (%)” value [7] of the same molecule?
**A.** 76%

**Q.** And the “Population Fragmented Nuclei (%)” value [7]?
**A.** 21%

**Q.** What about the “Population Healthy Nuclei (%)” value [7] of the same molecule?
**A.** 72%

**Q.** What about the “Population Hoechst High Intensity Objects (%)” value [7] of the same molecule?
**A.** 2%

**Q.** And the “Population Membrane Permeable-Phenotype (%)” value [7]?
**A.** 1%

**Q.** What about the “Population Mitochondria Different-Phenotype (%)” value [7] of the same molecule?
**A.** 1%

**Q.** And the “Population Mitotic Cells (%)” value [7]?
**A.** 23%

**Q.** What about the “Population Normal (%)” value [7] of the same molecule?
**A.** 97%

**Q.** And the “Population Pyknosed Nuclei (%)” value [7]?
**A.** 5%

**Q.** And the “Population Tubulin-Different-Phenotype (%)” value [7]?
**A.** 1%

**Q.** And the “Total Cell Count” value [7]?
**A.** 297

**Q.** What about the “Population Apoptotic (%)” value [8] of the same molecule?
**A.** 71%

**Q.** And the “Population Fragmented Nuclei (%)” value [8]?
**A.** 22%

**Q.** And the “Population Hoechst High Intensity Objects (%)” value [8]?
**A.** 1%

**Q.** And the “Population Membrane Permeable-Phenotype (%)” value [8]?
**A.** 13%

**Q.** And the “Population Mitotic Cells (%)” value [8]?
**A.** 28%

**Q.** What about the “Population Normal (%)” value [8] of the same molecule?
**A.** 98%

**Q.** And the “Population Pyknosed Nuclei (%)” value [8]?
**A.** 4%

**Q.** And the “Population Tubulin-Different-Phenotype (%)” value [8]?
**A.** 15%

**Q.** And the “Total Cell Count” value [8]?
**A.** 160

**Q.** What about the “Population Apoptotic (%)” value [9] of the same molecule?
**A.** 82%

**Q.** What about the “Population Fragmented Nuclei (%)” value [9] of the same molecule?
**A.** 19%

**Q.** And the “Population Healthy Nuclei (%)” value [9]?
**A.** 73%

**Q.** And the “Population Hoechst High Intensity Objects (%)” value [9]?
**A.** 3%

**Q.** What about the “Population Membrane Permeable-Phenotype (%)” value [9] of the same molecule?
**A.** 5%

**Q.** And the “Population Mitochondria Different-Phenotype (%)” value [9]?
**A.** 3%

**Q.** What about the “Population Mitotic Cells (%)” value [9] of the same molecule?
**A.** 17%

**Q.** What about the “Population Normal (%)” value [9] of the same molecule?
**A.** 96%

**Q.** What about the “Population Pyknosed Nuclei (%)” value [9] of the same molecule?
**A.** 6%

**Q.** And the “Population Tubulin-Different-Phenotype (%)” value [9]?
**A.** 4%

**Q.** What about the “Total Cell Count” value [9] of the same molecule?
**A.** 515

**Q.** And the “Population Apoptotic (%)” value [10]?
**A.** 84%

**Q.** And the “Population Fragmented Nuclei (%)” value [10]?
**A.** 15%

**Q.** What about the “Population Healthy Nuclei (%)” value [10] of the same molecule?
**A.** 75%

**Q.** What about the “Population Hoechst High Intensity Objects (%)” value [10] of the same molecule?
**A.** 4%

**Q.** And the “Population Membrane Permeable-Phenotype (%)” value [10]?
**A.** 7%

**Q.** And the “Population Mitochondria Different-Phenotype (%)” value [10]?
**A.** 2%

**Q.** And the “Population Mitotic Cells (%)” value [10]?
**A.** 15%

**Q.** What about the “Population Normal (%)” value [10] of the same molecule?
**A.** 95%

**Q.** What about the “Population Pyknosed Nuclei (%)” value [10] of the same molecule?
**A.** 9%

**Q.** And the “Population Tubulin-Different-Phenotype (%)” value [10]?
**A.** 2%

**Q.** And the “Total Cell Count” value [10]?
**A.** 296

**Q.** What about the “Population Apoptotic (%)” value [11] of the same molecule?
**A.** 79%

**Q.** And the “Population Fragmented Nuclei (%)” value [11]?
**A.** 18%

**Q.** And the “Population Healthy Nuclei (%)” value [11]?
**A.** 75%

**Q.** What about the “Population Hoechst High Intensity Objects (%)” value [11] of the same molecule?
**A.** 1%

**Q.** And the “Population Membrane Permeable-Phenotype (%)” value [11]?
**A.** 2%

**Q.** What about the “Population Mitochondria Different-Phenotype (%)” value [11] of the same molecule?
**A.** 1%

**Q.** And the “Population Mitotic Cells (%)” value [11]?
**A.** 20%

**Q.** What about the “Population Normal (%)” value [11] of the same molecule?
**A.** 98%

**Q.** And the “Population Pyknosed Nuclei (%)” value [11]?
**A.** 5%

**Q.** And the “Population Tubulin-Different-Phenotype (%)” value [11]?
**A.** 1%

**Q.** And the “Total Cell Count” value [11]?
**A.** 414

**Q.** And the “Population Apoptotic (%)” value [12]?
**A.** 77%

**Q.** And the “Population Fragmented Nuclei (%)” value [12]?
**A.** 26%

**Q.** And the “Population Healthy Nuclei (%)” value [12]?
**A.** 65%

**Q.** And the “Population Hoechst High Intensity Objects (%)” value [12]?
**A.** 2%

**Q.** What about the “Population Membrane Permeable-Phenotype (%)” value [12] of the same molecule?
**A.** 8%

**Q.** What about the “Population Mitochondria Different-Phenotype (%)” value [12] of the same molecule?
**A.** 5%

**Q.** What about the “Population Mitotic Cells (%)” value [12] of the same molecule?
**A.** 22%

**Q.** And the “Population Normal (%)” value [12]?
**A.** 97%

**Q.** And the “Population Pyknosed Nuclei (%)” value [12]?
**A.** 8%

**Q.** And the “Population Tubulin-Different-Phenotype (%)” value [12]?
**A.** 11%

**Q.** What about the “Total Cell Count” value [12] of the same molecule?
**A.** 215

Source: ChEMBL document CHEMBL5058577, “EUbOPEN Chemogenomics Library 2 (Multiplex)” (2022)
